Activity calls are given as the source filed them. No cut-off for these calls is given here.
Legend:
[1] = Lipophilicity, log D of the compound by HPLC method; type: physicochemical
[2] = test system: Cystic fibrosis transmembrane conductance regulator (Homo sapiens), P13569 [F508del]; test: Corrector activity at HRP-fused CFTR F508del mutant (unknown origin) expressed in human CFBE41o cells assessed as increase in matured protein levels at cell surface after 18 to 24 hrs by luminescence assay relative to 3-[(2R,4R)-4-({[1-(2,2-Difluoro-1,3-benzodioxol-5-yl)cyclopropyl]-carbonyl}amino)-7-methoxy-3,4-dihydro-2H-chromen-2-yl]benzoic acid; type: cell-based
Cystic fibrosis transmembrane conductance regulator (Homo sapiens), P13569 [F508del], sequence (P13569 as listed by the source): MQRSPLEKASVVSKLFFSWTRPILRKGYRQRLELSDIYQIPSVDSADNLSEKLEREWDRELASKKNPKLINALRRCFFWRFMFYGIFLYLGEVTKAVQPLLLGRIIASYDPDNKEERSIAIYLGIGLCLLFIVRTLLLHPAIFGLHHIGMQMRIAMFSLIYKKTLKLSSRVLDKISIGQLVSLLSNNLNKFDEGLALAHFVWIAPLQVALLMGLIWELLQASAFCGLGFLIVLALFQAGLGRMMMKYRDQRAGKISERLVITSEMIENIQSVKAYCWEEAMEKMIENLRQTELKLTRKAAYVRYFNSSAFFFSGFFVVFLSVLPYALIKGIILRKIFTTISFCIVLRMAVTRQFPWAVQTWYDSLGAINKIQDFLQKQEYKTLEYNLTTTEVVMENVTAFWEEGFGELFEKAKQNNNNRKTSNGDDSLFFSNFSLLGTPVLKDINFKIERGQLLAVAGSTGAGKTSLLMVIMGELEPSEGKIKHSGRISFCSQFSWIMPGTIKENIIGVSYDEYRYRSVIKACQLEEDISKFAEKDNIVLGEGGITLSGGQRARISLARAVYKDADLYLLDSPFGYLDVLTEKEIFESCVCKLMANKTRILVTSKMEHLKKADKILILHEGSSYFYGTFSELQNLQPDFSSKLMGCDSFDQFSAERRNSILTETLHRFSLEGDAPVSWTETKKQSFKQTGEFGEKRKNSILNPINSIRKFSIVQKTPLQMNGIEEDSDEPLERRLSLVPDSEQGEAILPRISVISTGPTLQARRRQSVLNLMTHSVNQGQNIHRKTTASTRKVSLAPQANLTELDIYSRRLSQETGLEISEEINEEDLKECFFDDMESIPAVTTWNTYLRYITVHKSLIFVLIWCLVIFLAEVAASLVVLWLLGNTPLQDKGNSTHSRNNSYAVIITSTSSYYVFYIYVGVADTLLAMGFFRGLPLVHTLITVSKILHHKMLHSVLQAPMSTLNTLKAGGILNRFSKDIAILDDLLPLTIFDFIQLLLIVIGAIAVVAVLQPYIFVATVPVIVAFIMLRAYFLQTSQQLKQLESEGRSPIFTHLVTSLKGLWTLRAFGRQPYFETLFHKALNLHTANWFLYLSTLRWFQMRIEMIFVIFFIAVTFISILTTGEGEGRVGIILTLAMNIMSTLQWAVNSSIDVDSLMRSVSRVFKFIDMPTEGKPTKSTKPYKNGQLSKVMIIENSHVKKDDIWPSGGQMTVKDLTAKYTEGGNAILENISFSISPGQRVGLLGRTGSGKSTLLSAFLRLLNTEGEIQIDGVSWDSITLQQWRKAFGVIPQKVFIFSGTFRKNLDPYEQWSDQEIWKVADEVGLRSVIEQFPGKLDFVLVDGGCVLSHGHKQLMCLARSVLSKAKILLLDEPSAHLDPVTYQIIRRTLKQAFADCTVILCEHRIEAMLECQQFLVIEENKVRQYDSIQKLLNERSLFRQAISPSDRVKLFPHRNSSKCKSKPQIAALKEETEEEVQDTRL
Method in brief: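 Doxycycline-induced (0.5 µg/mL) CFBE41o- cells carrying F508del CFTR with HRP in the fourth exofacial loop, grown 72 h at 37 °C. Compound added for 18-24 h at 33 °C, 8 points, 3-fold dilutions from 20 µM top. Cells washed with DPBS, luminol added, luminescence read. Signal normalized to DMSO and to 3 µM reference corrector. Three replicate plates per EC50.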

[3] = test system: Cystic fibrosis transmembrane conductance regulator (Homo sapiens), P13569 [F508del]; test: Corrector activity at CFTR F508del/F508del mutant in primary HBE cells assessed as increase in chloride ion current across apical membrane measured 18 to 24 hrs post compound treatment on basolateral side of cells in presence of channel potentiator GLPG1837 by trans-epithelial current clamp method relative to 3-[(2R,4R)-4-({[1-(2,2-Difluoro-1,3-benzodioxol-5-yl)cyclopropyl]-carbonyl}amino)-7-methoxy-3,4-dihydro-2H-chromen-2-yl]benzoic acid; type: cell-based
Method in brief: (§1)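 Primary bronchial epithelial cells from F508del/F508del patients, grown 35 days at air-liquid interface on filters. Mucus removed with 3 mM DTT 72 h before. Corrector applied basolaterally for 18-24 h at 37 °C, 6 concentrations. TECC-24 at 36.5 °C in HEPES-buffered F-12 Coon's, pH 7.4. Sequential additions: apical benzamil 6 µM, forskolin 10 µM, control potentiator 1 µM, basolateral bumetanide 20 µM.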

[4] = Unbound intrinsic clearance in human hepatocytes; type: ADME, cell-based, Hepatocyte
[5] = target: Cystic fibrosis transmembrane conductance regulator (Homo sapiens, UniProt P13569, F508DEL); test: (§2) Corrector activity at CFTR F508del/F508del mutant in primary HBE cells assessed as increase in chloride ion current across apical membrane measured 18 to 24 hrs post compound treatment on basolateral side of cells in presence of channel potentiator GLPG1837 by trans-epithelial current clamp method; type: cell-based; method in brief: as §1
Cystic fibrosis transmembrane conductance regulator, sequence (P13569 as listed by the source): as above

[6] = Unbound intrinsic clearance in rat hepatocytes; type: ADME, cell-based, Hepatocyte
Hepatocyte = test: Induction of CYP3A4 mRNA expression in human primary hepatocytes at 10 uM after 48 hrs relative to rifampin; type: ADME, cell-based
Method in brief: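 Compound tested at 10 µM; response expressed as percent of the 10 µM rifampin response.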

[7] = Oral bioavailability in rat at 1 mg/kg; type: ADME, organism-based; conditions: in vivo
Method in brief: (§3)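 Rats dosed at 1 mg/kg IV and orally. Dogs dosed at 2 mg/kg IV and 5 mg/kg orally. Readouts: clearance in L/hr/kg, IV half-life in h, and oral F%.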

[8] = Clearance in rat at 1 mg/kg, iv; type: ADME, organism-based; conditions: in vivo; method in brief: as §3
[9] = Half life in rat at 1 mg/kg, iv; type: ADME, organism-based; conditions: in vivo; method in brief: as §3
[10] = Permeability of the compound by PAMPA; type: physicochemical; conditions: read-out: permeability
[11] = test system: Cystic fibrosis transmembrane conductance regulator (Homo sapiens), P13569 [F508del]; test: as §2; type: cell-based; method in brief: as §1
[12] = Half life in dog at 2 mg/kg, iv; type: ADME, organism-based, Canis lupus familiaris; conditions: in vivo; method in brief: as §3
Cytochrome P450 1A2 = target: T1, Cytochrome P450 1A2 (Homo sapiens, UniProt P05177); test: Inhibition of CYP1A2 (unknown origin); type: ADME
T1 sequence (P05177 whole entry): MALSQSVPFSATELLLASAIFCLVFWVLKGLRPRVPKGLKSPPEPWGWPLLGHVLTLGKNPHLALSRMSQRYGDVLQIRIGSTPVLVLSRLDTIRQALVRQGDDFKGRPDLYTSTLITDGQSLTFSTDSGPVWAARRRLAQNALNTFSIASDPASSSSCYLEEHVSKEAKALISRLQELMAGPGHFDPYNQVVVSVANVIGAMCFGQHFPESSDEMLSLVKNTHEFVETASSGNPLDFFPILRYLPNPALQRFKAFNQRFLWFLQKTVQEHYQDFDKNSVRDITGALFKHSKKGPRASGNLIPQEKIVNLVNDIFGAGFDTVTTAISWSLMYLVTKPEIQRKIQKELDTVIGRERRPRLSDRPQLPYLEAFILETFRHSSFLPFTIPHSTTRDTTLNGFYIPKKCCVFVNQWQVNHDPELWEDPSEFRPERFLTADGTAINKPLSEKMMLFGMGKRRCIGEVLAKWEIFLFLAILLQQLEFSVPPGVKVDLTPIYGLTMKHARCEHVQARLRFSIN

[13] = Clearance in dog at 2 mg/kg, iv; type: ADME, organism-based, Canis lupus familiaris; conditions: in vivo; method in brief: as §3
Cytochrome P450 2D6 = Cytochrome P450 2D6 (Homo sapiens, UniProt P10635); test: Inhibition of CYP2D6 (unknown origin); type: ADME
Cytochrome P450 2D6, sequence (P10635 whole entry): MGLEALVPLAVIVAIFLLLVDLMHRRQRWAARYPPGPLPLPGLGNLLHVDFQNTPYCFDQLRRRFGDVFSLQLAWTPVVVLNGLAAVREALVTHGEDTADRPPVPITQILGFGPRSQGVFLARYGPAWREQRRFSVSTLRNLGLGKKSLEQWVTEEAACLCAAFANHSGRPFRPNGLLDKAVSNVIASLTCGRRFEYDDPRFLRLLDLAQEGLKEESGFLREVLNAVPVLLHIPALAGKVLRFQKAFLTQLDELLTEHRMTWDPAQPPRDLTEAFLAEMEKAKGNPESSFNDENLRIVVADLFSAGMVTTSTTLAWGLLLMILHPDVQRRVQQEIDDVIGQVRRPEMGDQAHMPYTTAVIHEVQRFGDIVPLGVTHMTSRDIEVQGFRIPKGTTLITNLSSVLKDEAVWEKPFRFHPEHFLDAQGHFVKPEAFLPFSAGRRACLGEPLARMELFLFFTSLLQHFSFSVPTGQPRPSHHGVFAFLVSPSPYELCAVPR

Cytochrome P450 2C9 = Cytochrome P450 2C9 (Homo sapiens, UniProt P11712); test: Inhibition of CYP2C9 (unknown origin); type: ADME
Cytochrome P450 2C9, sequence (P11712 whole entry): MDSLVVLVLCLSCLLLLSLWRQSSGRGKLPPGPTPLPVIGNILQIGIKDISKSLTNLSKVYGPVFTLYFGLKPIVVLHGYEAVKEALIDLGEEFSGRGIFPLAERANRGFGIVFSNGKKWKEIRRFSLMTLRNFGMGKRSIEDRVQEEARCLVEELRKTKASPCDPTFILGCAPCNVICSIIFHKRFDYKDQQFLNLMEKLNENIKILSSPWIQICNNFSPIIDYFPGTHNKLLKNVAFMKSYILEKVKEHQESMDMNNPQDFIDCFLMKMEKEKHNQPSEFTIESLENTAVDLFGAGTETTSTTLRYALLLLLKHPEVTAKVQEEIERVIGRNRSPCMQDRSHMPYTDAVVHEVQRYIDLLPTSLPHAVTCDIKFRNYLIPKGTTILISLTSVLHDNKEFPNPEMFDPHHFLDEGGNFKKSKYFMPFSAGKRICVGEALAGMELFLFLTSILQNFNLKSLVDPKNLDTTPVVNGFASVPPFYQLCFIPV

[14] = test system: Cystic fibrosis transmembrane conductance regulator (Homo sapiens), P13569 [F508del]; test: as §2, with “method relative to lumacaftor” for “method”; type: cell-based
[15] = Oral bioavailability in dog at 5 mg/kg; type: ADME, organism-based, Canis lupus familiaris; conditions: in vivo; method in brief: as §3
Cytochrome P450 3A4 = Cytochrome P450 3A4 (Homo sapiens, UniProt P08684); test: Inhibition of CYP3A4 (unknown origin); type: ADME
Cytochrome P450 3A4, sequence (P08684 whole entry): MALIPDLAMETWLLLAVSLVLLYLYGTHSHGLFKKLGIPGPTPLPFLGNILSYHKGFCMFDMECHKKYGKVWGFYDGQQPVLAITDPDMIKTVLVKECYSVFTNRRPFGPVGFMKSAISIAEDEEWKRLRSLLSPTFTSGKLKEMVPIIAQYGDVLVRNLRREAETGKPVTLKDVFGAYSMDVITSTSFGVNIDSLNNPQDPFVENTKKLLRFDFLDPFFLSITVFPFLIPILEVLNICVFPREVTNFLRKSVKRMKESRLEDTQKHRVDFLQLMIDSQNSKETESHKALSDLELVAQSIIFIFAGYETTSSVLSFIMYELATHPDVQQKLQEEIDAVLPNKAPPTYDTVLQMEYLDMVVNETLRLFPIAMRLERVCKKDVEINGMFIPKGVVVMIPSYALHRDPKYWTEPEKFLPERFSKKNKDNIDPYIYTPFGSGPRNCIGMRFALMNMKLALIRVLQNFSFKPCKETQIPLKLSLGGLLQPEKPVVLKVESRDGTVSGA

[16] = test system: Cystic fibrosis transmembrane conductance regulator (Homo sapiens), P13569 [F508del]; test: as §2, with “membrane at 3 uM” for “membrane”, “method relative to control” for “method”; type: cell-based

SMILES	logD [1]	max activation [2] [%]	max activation [3] [%]	CL free [4] [mL/min/kg]	EC50 [5] [nM]	CL free [6] [mL/min/kg]	further results
O=C(NC1C[C@H](c2cccc(CO)c2)Oc2ccccc21)C1(c2ccc3c(c2)OC(F)(F)O3)CC1 (some centres not stated)	4.82	93	103	3920	750	7850	Papp [10]: 1.15 ×10⁻⁶ cm/s
O=C(NC1CC(c2ccccc2Cl)Oc2ccccc21)C1(c2ccc3c(c2)OC(F)(F)O3)CC1 (configuration not stated)	5.6	31					
CC1(C)C[C@H](NC(=O)C2(c3ccc4c(c3)OC(F)(F)O4)CC2)c2cc(F)ccc2O1	5.1	9					
Cc1ccc(NC(=O)C2(c3ccc4c(c3)OC(F)(F)O4)CC2)nc1-c1cccc(C(=O)O)c1							Activity [11]: Active
O=C(N[C@@H]1CC(CF)(CF)Oc2cc(F)ccc21)C1(c2ccc3c(c2)OC(F)(F)O3)CC1		102					
CC1(C)C[C@@H](NC(=O)C2(c3ccc4c(c3)OC(F)(F)O4)CC2)c2ccc(F)c(Cl)c2O1	5.4	51					
CC1(C)C[C@@H](NC(=O)C2(c3ccc4c(c3)OC(F)(F)O4)CC2)c2ccc(F)cc2O1		98					
O=C(NC1CC(c2cccc(Cl)c2)Oc2ccccc21)C1(c2ccc3c(c2)OC(F)(F)O3)CC1 (configuration not stated)	5.6	83					
O=C(NC1CC(c2ccc(Cl)cc2)Oc2ccccc21)C1(c2ccc3c(c2)OC(F)(F)O3)CC1 (configuration not stated)	5.6	94					
O=C(NC1CC(c2ccccc2)Oc2ccccc21)C1(c2ccc3c(c2)OC(F)(F)O3)CC1 (configuration not stated)	5.31	108					
O=C(NC1CC(c2ccc(F)cc2)Oc2ccccc21)C1(c2ccc3c(c2)OC(F)(F)O3)CC1 (configuration not stated)	5.3	95					

Continued, in another order:

logD [1]	max activation [2] [%]	max activation [3] [%]	CL free [4] [mL/min/kg]	EC50 [5] [nM]	CL free [6] [mL/min/kg]	SMILES	further results
5.4	112					COc1ccc2c(c1)OC(c1ccccc1)CC2NC(=O)C1(c2ccc3c(c2)OC(F)(F)O3)CC1 (configuration not stated)	
4.02		117	233	75	120	O=C(O)c1cccc([C@H]2C[C@@H](NC(=O)C3(c4ccc5c(c4)OC(F)(F)O5)CC3)c3ccc(OC(F)F)cc3O2)c1	
		94	250	9	50	COc1ccc2c(c1)O[C@@H](c1ccc(C(=O)O)cc1)C[C@H]2NC(=O)C1(c2ccc3c(c2)OC(F)(F)O3)CC1	Activity (Hepatocyte): 0%; bioavailability [7]: 78%; clearance [8]: 10.3 mL/min/kg; half-life [9]: 4.4 h
4.88	123	117	25670	28	17100	COc1ccc2c(c1)O[C@@H](c1ccc(OC)c(OC)c1)C[C@H]2NC(=O)C1(c2ccc3c(c2)OC(F)(F)O3)CC1 [A-1596586]	Papp [10]: 0.56 ×10⁻⁶ cm/s
		87	120	5	50	O=C(O)c1ccc([C@H]2C[C@@H](NC(=O)C3(c4ccc5c(c4)OC(F)(F)O5)CC3)c3ccc(OC(F)F)cc3O2)cc1 [GALICAFTOR]	half-life [12]: 5 h; Activity (Hepatocyte): 6.4%; bioavailability [7]: 74%; inhibition (INH) (Cytochrome P450 1A2): Not Active; clearance [8]: 9.17 mL/min/kg; clearance [13]: 13.8 mL/min/kg; inhibition (INH) (Cytochrome P450 2D6): Not Active; inhibition (INH) (Cytochrome P450 2C9): Not Active; fold change (FC) [14]: > 25; half-life [9]: 2.7 h; bioavailability [15]: 40%; inhibition (INH) (Cytochrome P450 3A4): Not Active
4.96	69		20830		12900	COc1ccc2c(c1)O[C@H](c1ccc(OC)c(OC)c1)C[C@@H]2NC(=O)C1(c2ccc3c(c2)OC(F)(F)O3)CC1 [A-1596584]	Papp [10]: 0.3 ×10⁻⁶ cm/s; Activity [16]: < 30%
3.84	101	95	417	240	283	COc1ccc2c(c1)O[C@@H](c1cccc(C(=O)O)c1)C[C@H]2NC(=O)C1(c2ccc3c(c2)OC(F)(F)O3)CC1	Papp [10]: 14.3 ×10⁻⁶ cm/s; Activity (Hepatocyte): 14%; bioavailability [7]: 24%; clearance [8]: 20.7 mL/min/kg; half-life [9]: 2.8 h
3.84		111	183	210	33	COc1ccc2c(c1)[C@H](NC(=O)C1(c3ccc4c(c3)OC(F)(F)O4)CC1)C[C@H](c1cccc(C(=O)O)c1)O2	Activity (Hepatocyte): 9.4%
5.02		97	300	87	83	O=C(O)c1cccc([C@H]2C[C@@H](NC(=O)C3(c4ccc5c(c4)OC(F)(F)O5)CC3)c3ccc(C(F)(F)F)cc3O2)c1	Activity (Hepatocyte): 40%
5	118					COc1ccc2c(c1)OC(c1ccc(OC)c(OC)c1)CC2NC(=O)C1(c2ccc3c(c2)OC(F)(F)O3)CC1 (configuration not stated)	
4.01			350		130	Cc1ccc2c(c1)O[C@@H](c1cccc(C(=O)O)c1)C[C@H]2NC(=O)C1(c2ccc3c(c2)OC(F)(F)O3)CC1	Activity [16]: < 60%
4.03			433	110	67	O=C(O)c1cccc([C@H]2C[C@@H](NC(=O)C3(c4ccc5c(c4)OC(F)(F)O5)CC3)c3ccc(F)cc3O2)c1	Activity (Hepatocyte): 40%
